These results are taken from ChEMBL document CHEMBL1136692, “Pharmacokinetic optimization of 3-amino-6-chloropyrazinone acetamide thrombin inhibitors. Implementation of P3 pyridine N-oxides to deliver an orally bioavailable series containing P1 N-benzylamides” (Bioorg Med Chem Lett, 2003).

Data set [1] can be described thus: Partition coefficient (logP) of the compound. The class given is physicochemical. The following applies: octanol/water.
The nature of data set [2]: Vd (1 mg/kg) was determined in dog (in vivo). The class given is ADME, organism-based, Canis lupus familiaris. The gist of the method:
(§1)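 Plasma clearance and volume of distribution determined at a species-specific dose: 1 mg/kg for dog, 10 mg/kg for rat, 5 mg/kg for rhesus.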

Data set [3] in a line: Maximum plasma concentration (Cmax) in rhesus monkey(in vivo) at a dose of 5 mg/kg. The class given is ADME, organism-based. The arrangement: dose 5 mg/kg. Particulars: cercopithecidae. The gist of the method: (§2)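 Maximum plasma concentration in rat (10 mg/kg) and in rhesus (5 mg/kg), each measured at the dose stated for its species.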
Data set [4] is described as follows: Plasma clearance (pharmacokinetic parameter) in dog (in vivo) at a dose of 1 mg/kg. The class given is ADME, organism-based, Canis lupus familiaris. The arrangement: dose 1 mg/kg. Particulars: read-out: Clp. In short, it runs like this:
as §1

A short description of data set [5]: Plasma clearance (pharmacokinetic parameter) in rat (in vivo) at a dose of 10 mg/kg. The class given is ADME, organism-based. The arrangement: dose 10 mg/kg. Particulars: read-out: Clp. The gist of the method:
as §1

Data set [6] can be described thus: Plasma clearance (pharmacokinetic parameter) in rhesus (in vivo) at a dose of 5 mg/kg. Particulars: rhesus monkey, read-out: Clp. Set-up: dose 5 mg/kg. The format is ADME, organism-based, Macaca mulatta. The gist of the method: as §1
A short description of data set [7]: Maximum plasma concentration (Cmax) in rat (in vivo) at a dose of 10 mg/kg. The class given is ADME, organism-based. The arrangement: dose 10 mg/kg. In short, it runs like this: as §2
Data set [8] can be described thus: Half life period after intravenous administration (1 mg/kg) was determined in dog (in vivo). The class given is ADME, organism-based, Canis lupus familiaris.
A short description of data set [9]: t1/2 in dog. Particulars: in vivo. The class given is ADME, organism-based, Canis lupus familiaris. The gist of the method: (§3)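 Dog pharmacokinetics after oral dosing at 1 mg/kg, or at 0.7 or 0.5 mg/kg where footnoted. Cmax (µM) and oral half-life (h) from plasma levels.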
Data set [10] in a line: Maximum plasma concentration (Cmax) in dog at a dose of 1 mg/kg. The format is ADME, organism-based, Canis lupus familiaris. The arrangement: dose 1 mg/kg. In short, it runs like this: as §3
The nature of data set [11]: Maximum plasma concentration (Cmax) in dog (in vivo) at a dose of 1 mg/kg. The format is ADME, organism-based, Canis lupus familiaris. Set-up: dose 1 mg/kg. The gist of the method:
as §3

Data set [12] in a line: Oral bioavailability (10 mg/kg) was determined in rat. The class given is ADME, organism-based. The following applies: in vivo.
The nature of data set [13]: Half life period after intravenous administration (10 mg/kg) was determined in rat (in vivo). The class given is ADME, organism-based.
Data set [14] can be described thus: Half life period after intravenous administration (5 mg/kg) was determined in rhesus (in vivo). Particulars: rhesus monkey. The format is ADME, organism-based, Macaca mulatta.
Data set [15] in a line: Vd (10 mg/kg) was determined in rat (in vivo). The class given is ADME, organism-based. The gist of the method: as §1
A short description of data set [16]: Vd (5 mg/kg) was determined in rhesus (in vivo). The format is ADME, organism-based, Macaca mulatta. Particulars: rhesus monkey. In short, it runs like this: as §1
The species entered for a further data set is Homo sapiens. As to the kind of experiment: Concentration required to double the activated partial thromboplastin time (aPPT) in human plasma. The format is functional, cell-free. The gist of the method:
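Anticoagulant assay in human plasma. The value is the concentration of inhibitor that doubles the activated partial thromboplastin time (2×aPTT).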

In data set [17] the test system is Rattus norvegicus. As to the kind of experiment: […] activated partial thromboplastin time(APPT) after intravenous administration in rat model of FeCl3-induced carotid thrombosis. The class given is functional.
Data set [18] relates to Rattus norvegicus. Nature of the data set: Thrombin time of occlusion after intravenous administration in rat model of FeCl3-induced carotid thrombosis. The class given is functional.
The subject of data set [19] is Rattus norvegicus. As to the kind of experiment: Time of occlusion after intravenous administration in rat model of FeCl3-induced carotid thrombosis. The format is functional. In short, it runs like this: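 Rat carotid artery thrombosis induced with FeCl3. Compound given iv as a continuous infusion (µg/kg/min; vehicle 0.3% DMSO). Read-outs: incidence of occlusion, time to occlusion, thrombin time, aPTT (s) and plasma level (µM).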

A short description of data set [20]: Oral bioavailability (1 mg/kg) was determined in dog. Particulars: in vivo.
Data set [21] can be described thus: Oral bioavailability (5 mg/kg) was determined in rhesus. The following applies: Macaca mulatta, rhesus monkey, in vivo.

SMILES strings stand for the structures.

With `O=C(Cn1c(Cl)cnc(NCC(F)(F)c2cccc[n+]2[O-])c1=O)NCc1ccccc1F`, the logP (usually the decadic logarithm of the partition coefficient of the neutral form, usually between octanol and water) in data set [1] came to 1.39. Also, the Vd – broadly, the apparent volume that relates the amount in the body to the concentration in plasma or blood – in data set [2] was determined as 0.49 L/kg; in data set [15], 0.93 L/kg; in [16], 1.5 L/kg. Moreover, the highest concentration (Cmax) (usually the peak of the concentration-time curve) in [3] came out at 1050 nM; in [7], 1940 nM; in data set [10], 3500 nM; in data set [11], 3280 nM. For the same compound, the clearance in data set [4] turned out to be 1.55 mL/min/kg; in data set [5] it was 43 mL/min/kg; in data set [6] it was 19 mL/min/kg. The half-life – broadly, the time needed for the level to fall by half in the phase considered – was 6.3 h in data set [8], 4.9 h in data set [9], 0.43 h in data set [13] and 1.1 h in data set [14]. Besides, the bioavailability – broadly, dose-corrected exposure relative to a reference, in per cent – in data set [12] came out at 52%; in data set [20], 40%; in data set [21], 21%. The same compound yielded a Concentration in the data set filed under Homo sapiens of 0.4 µM. This compound registered an APTT with Rattus norvegicus [17] of 22.6 s. Besides, in the data set on Rattus norvegicus [18], the TT is 59.3 s. Besides, the TTO in the data set with Rattus norvegicus [19] is on record as 15.
